We go through 11 compounds from ChEMBL document CHEMBL1129266, “Synthesis and biological activity of NK-1 selective, N-backbone cyclic analogs of the C-terminal hexapeptide of substance P” (J Med Chem, 1996).

Starred links: 1 amine or outer side, 2 acyl side, 3 side chain; linkers in the order of their positions; H or OH if unused. Positions of bridges follow the written chain, without caps; N, C: chain ends. Non-standard residues stand in square brackets, D forms with d. Residues, ends and D or L forms follow the SMILES beside them. *: point of attachment. N(6-aminohexyl)Gly = O=C(CN(CCCCCCN[*:3])[*:1])[*:2]; NGly(3-aminopropyl) = O=C(CN(CCCN[*:3])[*:1])[*:2]; N(2-Aminoethyl)Gly = O=C(CN(CCN[*:3])[*:1])[*:2]; Adipoyl = O=C(CCCCC(=O)[*:2])[*:1]; Glutaryl = O=C(CCCC(=O)[*:2])[*:1]; X2 = CC(=O)NCCCN(CC(=O)[*:2])[*:1]; Gly(N(CH2)3NH2) = NCCCNCC(=O)O; Suc = O=C(CCC(=O)[*:2])[*:1]; X1 = CNC(=O)CCCCC(=O)*

Assay [1] has as its target T1, Neuromedin-K receptor (Rattus norvegicus, UniProt P16177).
T1 sequence (P16177 whole entry): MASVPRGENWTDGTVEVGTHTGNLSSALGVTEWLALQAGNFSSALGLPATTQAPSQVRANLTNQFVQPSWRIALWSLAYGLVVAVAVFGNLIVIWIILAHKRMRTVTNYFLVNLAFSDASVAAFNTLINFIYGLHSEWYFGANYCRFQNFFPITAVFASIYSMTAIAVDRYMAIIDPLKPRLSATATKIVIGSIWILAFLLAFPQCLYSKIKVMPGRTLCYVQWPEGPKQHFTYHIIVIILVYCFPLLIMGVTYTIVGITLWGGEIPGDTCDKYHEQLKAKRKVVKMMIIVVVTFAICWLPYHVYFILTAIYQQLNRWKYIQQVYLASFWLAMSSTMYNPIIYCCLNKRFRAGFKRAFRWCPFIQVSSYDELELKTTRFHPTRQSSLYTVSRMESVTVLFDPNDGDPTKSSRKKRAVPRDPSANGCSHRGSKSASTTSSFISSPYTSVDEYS
The assay can be described thus: Effective concentration to activate Tachykinin receptor 3 in rat portal vein (RPV). In short, it runs like this: (§1)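 Portal vein from rat killed by decapitation, mounted in a bath at 37 °C under about 0.5 g tension and equilibrated for 1 h. Peptides were then added at 20 min intervals to avoid receptor desensitization, and contractile responses were recorded.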

Assay [2] has as its target T2, Substance-K receptor (Rattus norvegicus, UniProt P16610).
T2 sequence (P16610 whole entry): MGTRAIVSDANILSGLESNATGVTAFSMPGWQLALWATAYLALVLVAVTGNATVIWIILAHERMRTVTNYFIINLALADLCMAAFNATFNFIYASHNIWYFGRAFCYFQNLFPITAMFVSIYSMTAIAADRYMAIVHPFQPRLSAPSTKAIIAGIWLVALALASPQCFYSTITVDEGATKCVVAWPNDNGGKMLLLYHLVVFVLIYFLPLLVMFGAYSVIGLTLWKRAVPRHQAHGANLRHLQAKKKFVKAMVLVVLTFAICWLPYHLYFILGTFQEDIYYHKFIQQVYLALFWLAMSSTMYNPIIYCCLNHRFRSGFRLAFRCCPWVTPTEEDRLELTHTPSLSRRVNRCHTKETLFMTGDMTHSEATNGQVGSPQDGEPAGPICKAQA
Description: Effective concentration to activate Tachykinin receptor 2 in rat vas deferens (RVD).

Another assay addresses Substance-P receptor (Cavia porcellus, UniProt P30547). The assay can be described thus: Effective concentration to activate Tachykinin receptor 1 in guinea pig ileum(GPI). The assay is classed as tissue-based.
For assay [3], the target named is T1, Neuromedin-K receptor. Description: Effective concentration to activate Tachykinin receptor 3 in rat portal vein(RPV). A digest of the protocol: as §1
Assay [4] addresses T2, Substance-K receptor. The assay can be described thus: Effective concentration to activate Tachykinin receptor 2 in rat vas deferens(RVD).

Sequence of Substance-P receptor (P30547 whole entry): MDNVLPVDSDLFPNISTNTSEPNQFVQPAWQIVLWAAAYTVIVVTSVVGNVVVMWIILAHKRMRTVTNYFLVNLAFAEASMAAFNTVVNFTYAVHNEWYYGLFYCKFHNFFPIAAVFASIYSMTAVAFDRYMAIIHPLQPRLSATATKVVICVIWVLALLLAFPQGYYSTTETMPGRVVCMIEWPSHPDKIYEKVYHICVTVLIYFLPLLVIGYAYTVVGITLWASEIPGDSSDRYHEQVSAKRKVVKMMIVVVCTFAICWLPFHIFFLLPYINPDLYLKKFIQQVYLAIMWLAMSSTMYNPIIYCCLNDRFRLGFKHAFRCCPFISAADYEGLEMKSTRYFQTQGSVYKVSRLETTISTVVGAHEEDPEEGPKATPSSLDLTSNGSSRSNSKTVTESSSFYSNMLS

What is called EC50 is the concentration at which the effect is half-maximal. A high value points to a need for much substance. On to `CSCC[C@H](NC(=O)[C@H](CC(C)C)NC(=O)CN1CCCNC(=O)CCC(=O)N[C@@H](CCCN=C(N)N)C(=O)N[C@@H](Cc2ccccc2)C(=O)N[C@@H](Cc2ccccc2)C1=O)C(N)=O` (RFF[NGly(3-aminopropyl)]LM-NH2; linker N-4 via Suc), for which the 50% effective concentration (EC50) on Neuromedin-K receptor [1] is more than 10 µM; on Substance-K receptor [2], more than 50 µM; on Substance-P receptor, 0.18 µM.

On to Ac-RFFPLM-NH2, for which the EC50 at Neuromedin-K receptor [3] is more than 50 µM; on Substance-K receptor [2], more than 200 µM; on Substance-P receptor it was 0.003 µM.

Regarding `CSCC[C@H](NC(=O)[C@H](CC(C)C)NC(=O)CNC(=O)[C@H](Cc1ccccc1)N(C)C(=O)[C@H](Cc1ccccc1)NC(=O)[C@H](CC(=O)O)NC(=O)CCC(=O)O)C(N)=O` [SENKTIDE], the EC50 on Substance-K receptor [2] is more than 200 µM; on Substance-P receptor it was 35 µM.

Consider `CSCC[C@H](NC(=O)[C@H](CC(C)C)NC(=O)CN1CCCCCCNC(=O)CCCC(=O)N[C@@H](CCCN=C(N)N)C(=O)N[C@@H](Cc2ccccc2)C(=O)N[C@@H](Cc2ccccc2)C1=O)C(N)=O` (RFF[N(6-aminohexyl)Gly]LM-NH2; linker N-4 via Glutaryl), for which the EC50 was 1 µM on Neuromedin-K receptor [1], more than 50 µM on Substance-K receptor [2] and 0.06 µM at Substance-P receptor.

Turning to `CSCC[C@H](NC(=O)[C@H](CC(C)C)NC(=O)CN1CCNC(=O)CCC(=O)N[C@@H](CCCNC(=N)N)C(=O)N[C@@H](Cc2ccccc2)C(=O)N[C@@H](Cc2ccccc2)C1=O)C(N)=O` (RFF[N(2-Aminoethyl)Gly]LM-NH2; linker N-4 via Suc), the concentration for a half-maximal effect (EC50) is more than 10 µM on Neuromedin-K receptor [1], more than 50 µM on Substance-K receptor [2] and 4 µM on Substance-P receptor.

Consider `CSCC[C@H](NC(=O)[C@H](CC(C)C)NC(=O)CN1CCNC(=O)CCC(=O)NCC(=O)N[C@@H](CCCN=C(N)N)C(=O)N[C@@H](Cc2ccccc2)C(=O)N[C@@H](Cc2ccccc2)C1=O)C(N)=O` (GRFF[N(2-Aminoethyl)Gly]LM-NH2; linker N-5 via Suc), for which the EC50 on Neuromedin-K receptor [1] was more than 10 µM; at Substance-K receptor [2], more than 50 µM; on Substance-P receptor it was more than 10 µM.

With `CSCC[C@H](NC(=O)[C@H](CC(C)C)NC(=O)CN1CCCNC(=O)CCCCC(=O)N[C@@H](CCCN=C(N)N)C(=O)N[C@@H](Cc2ccccc2)C(=O)N[C@@H](Cc2ccccc2)C1=O)C(N)=O` (RFF[NGly(3-aminopropyl)]LM-NH2; linker N-4 via Adipoyl), the EC50 on Neuromedin-K receptor [1] is more than 10 µM; on Substance-K receptor [2] it was more than 200 µM; at Substance-P receptor, 0.005 µM.

Regarding `CNC(=O)CCCCC(=O)N[C@@H](CCCNC(=N)N)C(=O)N[C@@H](Cc1ccccc1)C(=O)N[C@@H](Cc1ccccc1)C(=O)N(CCCNC(C)=O)CC(=O)N[C@@H](CC(C)C)C(=O)N[C@@H](CCSC)C(N)=O` (X1-RFF[X2]LM-NH2), the EC50 is more than 100 µM on Substance-K receptor [4], 2 µM at Neuromedin-K receptor [3] and 0.4 µM at Substance-P receptor.

With `CSCC[C@H](NC(=O)[C@H](CC(C)C)NC(=O)CN(CCCN)C(=O)[C@H](Cc1ccccc1)NC(=O)[C@H](Cc1ccccc1)NC(=O)[C@H](CCCNC(=N)N)NC(C)=O)C(N)=O` (Ac-RFF[Gly(N(CH2)3NH2)]LM-NH2), the concentration giving a half-maximal response (EC50) at Neuromedin-K receptor [1] is 2 µM; on Substance-K receptor [2] it was more than 100 µM; on Substance-P receptor, 0.3 µM.

For `CSCC[C@H](NC(=O)[C@H](CC(C)C)NC(=O)CN1CCCCCCNC(=O)CCC(=O)N[C@@H](CCCN=C(N)N)C(=O)N[C@@H](Cc2ccccc2)C(=O)N[C@@H](Cc2ccccc2)C1=O)C(N)=O` (RFF[N(6-aminohexyl)Gly]LM-NH2; linker N-4 via Suc), the EC50 on Neuromedin-K receptor [1] was 1 µM; at Substance-K receptor [2], more than 50 µM; at Substance-P receptor it was 0.16 µM.

With `CSCC[C@H](NC(=O)[C@H](CC(C)C)NC(=O)CN1CCCNC(=O)CCCC(=O)N[C@@H](CCCN=C(N)N)C(=O)N[C@@H](Cc2ccccc2)C(=O)N[C@@H](Cc2ccccc2)C1=O)C(N)=O` (RFF[NGly(3-aminopropyl)]LM-NH2; linker N-4 via Glutaryl), the EC50 was more than 10 µM at Neuromedin-K receptor [1], more than 50 µM at Substance-K receptor [2] and 0.011 µM on Substance-P receptor.
